Published values from different studies.
Each line is one published result; the experiments were not run side by side.
Organism: Acinetobacter baumannii
Effect on: microbial growth

Compound	method	strain	time	setting	MIC
CNc1cccc2c(O)c3c(cc12)C[C@H]1C[C@H]2[C@H](N(C)C)C(O)=C(C(N)=O)C(=O)[C@@]2(O)C(O)=C1C3=O	broth dilution	ATCC19606			> 32 µg/mL
CCCCCCC/C=C/C(=O)N1C(=O)/C(=C(\O)c2ccccc2)C(=O)C1CC(C)C (stereo not drawn)		ATCC19606			> 200 µg/mL
CC[C@H]1OC(=O)[C@H](C)[C@@H](O[C@H]2C[C@@](C)(OC)[C@@H](O)[C@H](C)O2)[C@H](C)[C@@H](O[C@@H]2O[C@H](C)C[C@H](N(C)C)[C@H]2O)[C@](C)(O)C[C@@H](C)C(=O)[C@H](C)[C@@H](O)[C@]1(C)O		ATCC19606			50 µg/mL
CN(C)c1cc(CNCC(C)(C)C)c(O)c2c1C[C@H]1C[C@H]3[C@H](N(C)C)C(O)=C(C(N)=O)C(=O)[C@@]3(O)C(O)=C1C2=O	broth dilution	ATCC19606			1 µg/mL
O=C(CCCCCCCC[P+](c1ccccc1)(c1ccccc1)c1ccccc1)Nc1ccc(O)c(O)c1.[Br-]	broth dilution	ATCC19606	18 h		> 32 µg/mL
NC[C@@H]1O[C@H](O[C@H]2[C@@H](O)[C@H](O[C@@H]3[C@@H](O)[C@H](N)C[C@H](N)[C@H]3O[C@H]3O[C@H](CO)[C@@H](O)[C@H](O)[C@H]3N)O[C@@H]2CO)[C@H](N)[C@@H](O)[C@@H]1O					2 to 4 µg/mL
NC1CCCCc2c1[nH]c1ccc(Cl)c(Cl)c21 (stereo not drawn)	broth dilution	ATCC19606			16 µg/mL
CN(C)[C@@H]1C(O)=C(C(N)=O)C(=O)[C@@]2(O)C(O)=C3C(=O)c4c(cc5ccc(CN6CC(F)(F)C6)cc5c4O)C[C@H]3C[C@@H]12	broth dilution	ATCC19606			32 µg/mL
CN(C)[C@@H]1C(O)=C(C(N)=O)C(=O)[C@@]2(O)C(O)=C3C(=O)c4c(O)cncc4C[C@H]3C[C@@H]12.Cl.Cl	broth dilution	ATCC19606			2 µg/mL
O=C(O)c1ccc(-n2cc(/C=N/Nc3ccc(F)c(Cl)c3)c(-c3ccc4ccccc4c3)n2)cc1		ATCCBAA1605			25 µg/mL
Cc1nc(Cl)c2c(c1O)C(=O)C1=C(O)[C@]3(O)C(=O)C(C(N)=O)=C(O)[C@@H](N(C)C)[C@@H]3C[C@@H]1C2.Cl	broth dilution	ATCC19606			4 µg/mL
O=C(CCc1cc(O)c(O)c(O)c1)NCCCCCCCC[P+](c1ccccc1)(c1ccccc1)c1ccccc1.[Br-]	broth dilution	ATCC19606	18 h		> 32 µg/mL
O=C(O)c1ccc(-n2cc(/C=N/Nc3ccc(F)cc3)c(-c3ccc(F)cc3)n2)cc1		ATCCBAA1605			25 µg/mL
N=C(N)c1ccc(OCc2ccc(Br)cc2COc2ccc(C(=N)N)cc2)cc1	broth dilution	ATCC17978			> 200 µg/mL
CCCCCCC/C=C/C(=O)N1C(=O)/C(=C(\O)C2CCNCC2)C(=O)C1CC(C)C (stereo not drawn)		ATCC19606			50 µg/mL
CC(C)(O/N=C(\C(=O)N[C@@H]1C(=O)N2C(C(=O)[O-])=C(C[n+]3ccccc3)CS[C@H]12)c1csc(N)n1)C(=O)O	broth dilution	ATCC19606			4 µg/mL
O=C(Cc1cc(O)c(O)c(O)c1)NCCCCCCCC[P+](c1ccccc1)(c1ccccc1)c1ccccc1.[Br-]	broth dilution	ATCC19606	18 h		> 32 µg/mL
C[C@@H](O)[C@H]1C(=O)N2C(C(=O)O)=C(S[C@@H]3CN[C@H](C(=O)N(C)C)C3)[C@H](C)[C@H]12				clinical isolate	128 µg/mL
O=C(O)c1ccc(-n2cc(/C=N/Nc3cccc(Br)c3)c(-c3cccc(F)c3)n2)cc1		ATCCBAA1605			12.5 µg/mL
CCCCCCC/C=C/C(=O)N1C(=O)/C(=C(/C)O)C(=O)C1Cc1ccc(O)cc1 (stereo not drawn)		ATCC19606			> 200 µg/mL

Compound	method	strain	time	setting	MIC
CN(C)[C@@H]1C(O)=C(C(N)=O)C(=O)[C@@]2(O)C(O)=C3C(=O)c4c(cc5ccc(-c6ccccc6)cc5c4O)C[C@H]3C[C@@H]12	broth dilution	ATCC19606			32 µg/mL
C[C@@H](O)[C@H]1C(=O)N2C(C(=O)O)=C(SCCN=CN)C[C@H]12	broth dilution	KCCM40203	16 h		1 µM
O=C(Nc1ccc2c(c1)OC(F)(F)O2)Nc1ccc(Cl)c(C(F)(F)F)c1		DSM30007			> 100 µM
N=C(N)c1ccc(OCCC(CCOc2ccc(C(=N)N)cc2)c2ccccc2)cc1 (stereo not drawn)	broth dilution	ATCC17978			> 200 µg/mL
CCCCCCC/C=C/C(=O)N1C(=O)/C(=C(\O)c2ccc(F)cc2)C(=O)C1CC(C)C (stereo not drawn)		ATCC19606			> 200 µg/mL
O=C(N[C@H](CO)[C@H](O)c1ccc([N+](=O)[O-])cc1)C(Cl)Cl		ATCC19606			250 µg/mL
NCCCNC1CCCCc2c1[nH]c1ccc(Br)cc21 (stereo not drawn)	broth dilution	ATCC19606			32 µg/mL
CO[C@@H](C(N)=O)[C@H](NC(=O)c1ccc(NC(=O)c2ccc(C#N)cc2)cc1)C(=O)Nc1ccc(C(=O)Nc2ccc(C(=O)Nc3ccc(C(=O)O)cc3)c(O)c2OC(C)C)cc1		DSM30008			1 µg/mL
N=C(N)c1ccc(OCc2ccccc2COc2ccc(C(=N)N)cc2)cc1	broth dilution	ATCC17978			> 200 µg/mL
CNC(C)C1CCC(N)C(OC2C(N)CC(N)C(OC3OCC(C)(O)C(NC)C3O)C2O)O1 (stereo not drawn)	broth dilution	ATCC19606			0.5 µg/mL
CNc1nc(Cl)c2c(c1O)C(=O)C1=C(O)[C@]3(O)C(=O)C(C(N)=O)=C(O)[C@@H](N(C)C)[C@@H]3C[C@@H]1C2.Cl.Cl.Cl	broth dilution	ATCC19606			0.031 µg/mL
NC1CCc2c1[nH]c1ccc(Cl)c(Cl)c21 (stereo not drawn)	broth dilution	ATCC19606			8 µg/mL
CN(C)c1ccc(-c2ccc3cc4c(c(O)c3c2)C(=O)C2=C(O)[C@]3(O)C(=O)C(C(N)=O)=C(O)[C@@H](N(C)C)[C@@H]3C[C@@H]2C4)cc1	broth dilution	ATCC19606			32 µg/mL
CN(C)CCCNc1nc(Cl)c2c(c1O)C(=O)C1=C(O)[C@]3(O)C(=O)C(C(N)=O)=C(O)[C@@H](N(C)C)[C@@H]3C[C@@H]1C2.Cl	broth dilution	ATCC19606			> 32 µg/mL
NC[C@H]1O[C@H](O[C@H]2[C@H](O)[C@@H](O[C@H]3O[C@H](CO)[C@@H](O)[C@H](N)[C@H]3O)[C@H](N)C[C@@H]2N)[C@H](N)C[C@@H]1O	broth dilution			clinical isolate	> 200 µM
NCC[C@H](O)C(=O)N[C@@H]1C[C@H](N)[C@@H](O[C@H]2O[C@H](CN)[C@@H](O)[C@H](O)[C@H]2O)[C@H](O)[C@H]1O[C@H]1O[C@H](CO)[C@@H](O)[C@H](N)[C@H]1O					2 µg/mL
O=C(CCCCCCCCCC[P+](c1ccccc1)(c1ccccc1)c1ccccc1)Nc1cc(O)c(O)c(O)c1.[Br-]	broth dilution	ATCC19606	18 h		> 32 µg/mL
CCCCCCC/C=C/C(=O)N1C(=O)/C(=C(/C)O)C(=O)C1CCC(=O)O (stereo not drawn)		ATCC19606			> 200 µg/mL
CN(C)[C@@H]1C(O)=C(C(N)=O)C(=O)[C@@]2(O)C(O)=C3C(=O)c4c(O)c(-c5ccccc5)nc(Cl)c4C[C@H]3C[C@@H]12.Cl	broth dilution	ATCC19606			16 µg/mL
